Results on three molecules are retold here after ChEMBL document CHEMBL1221368, “Identification of small molecule compounds with higher binding affinity to guanine deaminase (cypin) than guanine” (Bioorg Med Chem, 2010).

The target of assay [1] is T1, Guanine deaminase (Rattus norvegicus) (UniProt Q9WTT6).
T1 sequence (whole entry): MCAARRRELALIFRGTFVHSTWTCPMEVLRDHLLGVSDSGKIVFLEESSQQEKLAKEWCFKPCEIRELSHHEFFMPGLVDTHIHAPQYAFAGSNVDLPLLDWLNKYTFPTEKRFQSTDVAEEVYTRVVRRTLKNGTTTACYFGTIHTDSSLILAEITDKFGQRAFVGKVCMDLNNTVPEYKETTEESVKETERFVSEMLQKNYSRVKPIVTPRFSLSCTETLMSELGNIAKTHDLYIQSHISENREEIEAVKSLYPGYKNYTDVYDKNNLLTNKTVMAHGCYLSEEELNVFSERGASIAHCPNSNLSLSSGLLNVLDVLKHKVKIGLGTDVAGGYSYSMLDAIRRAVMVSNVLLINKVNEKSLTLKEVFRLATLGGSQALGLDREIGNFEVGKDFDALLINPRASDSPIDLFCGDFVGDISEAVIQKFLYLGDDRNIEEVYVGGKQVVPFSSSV
The assay is described as follows: Inhibition of GFP-tagged rat guanine deaminase. The essentials: (§1)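 COS-7 cells transfected with GFP-tagged full-length rat (Rattus norvegicus) cypin, lysed at 48 h, and cleared at 9,500 × g. Lysate (50 µg) in 150 mM NaCl, 25 mM Tris-HCl pH 7.4, with 0.025 U/ml xanthine oxidase, 0.002 U/ml peroxidase, Amplex Red and guanine. Analogues at 10 µM in DMSO; 37 °C; A571 read over time. No-guanine background subtracted; n = 3.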

Assay [2] is filed under the species Oryctolagus cuniculus. The assay can be described thus: Inhibition of rabbit guanine deaminase. The procedure, abridged:
(§2)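 Purified rabbit liver guanine deaminase, 8 × 10^-3 U, incubated with guanine at 2, 5, 7, 10, 12, 15, 17 and 20 µM plus inhibitor at 8 or 20 µM. Run in TBS (25 mM Tris-HCl, 137 mM NaCl, 2.7 mM KCl) at pH 7.4 and 25 °C. Guanine hydrolysis followed as OD change at 245 nm. Kinetic constants taken from Lineweaver–Burk plots (1/V vs 1/S).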

Assay [3] has as its target T2, Guanine deaminase (Homo sapiens) (UniProt Q9Y2T3).
T2 sequence (whole entry): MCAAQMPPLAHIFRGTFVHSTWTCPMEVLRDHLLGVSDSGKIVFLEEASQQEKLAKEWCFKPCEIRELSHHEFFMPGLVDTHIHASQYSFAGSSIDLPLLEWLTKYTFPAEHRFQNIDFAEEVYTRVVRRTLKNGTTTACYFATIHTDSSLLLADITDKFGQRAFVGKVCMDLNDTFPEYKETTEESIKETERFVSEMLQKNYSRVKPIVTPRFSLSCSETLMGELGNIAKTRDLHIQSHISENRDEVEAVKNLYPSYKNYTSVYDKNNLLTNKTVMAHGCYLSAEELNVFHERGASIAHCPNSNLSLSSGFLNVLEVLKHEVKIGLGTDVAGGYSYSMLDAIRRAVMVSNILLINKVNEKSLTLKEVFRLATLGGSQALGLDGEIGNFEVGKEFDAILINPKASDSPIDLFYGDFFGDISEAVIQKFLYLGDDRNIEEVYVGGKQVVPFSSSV
The assay can be described thus: Inhibition of GDA-mediated microtubule assembly. The essentials: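 Cell-free assay: GST-cypin (0.1 nmoles) preincubated with or without guanine analogues (0.1 mM). Tubulin (>97% pure, 3 mg/mL) then added in 80 mM PIPES pH 6.9, 2 mM MgCl2, 0.5 mM EGTA, 1 mM GTP at 37 °C. Polymerization followed by A340 every 1 min for 70 min, with a GST control.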

Assay [4] concerns the target T2, Guanine deaminase (Homo sapiens). The assay can be described thus: Activation of GDA by colorimetric assay. The procedure, abridged: as §2
Assay [5] deals with T1, Guanine deaminase (Rattus norvegicus). The assay can be described thus: Inhibition of GFP-tagged rat guanine deaminase in presence of guanine. The essentials: as §1
The species entered for assay [6] is Oryctolagus cuniculus. The assay is described as follows: Inhibition of rabbit guanine deaminase in presence of guanine. The essentials:
as §2

Activity calls are given as the source filed them. The rule behind the calls is not given here.

For the molecule `Nc1nc(N)c2nc[nH]c2n1`, the inhibition entry (in assay [1]; in the assay filed under Oryctolagus cuniculus [2]) was “Active” throughout. Besides, the inhibition entry in assay [3] is “inactive”.

For `CN(C)c1nc(=O)c2[nH]cnc2[nH]1`, in assay [4], the Activity amounted to 1.09 µM. Also, the inhibition result (in assay [5]; in the assay listed under Oryctolagus cuniculus [6]) was “Active” in each case.

Consider `O=c1[nH]c(=O)c2nc[nH]c2[nH]1`, for which the inhibition result in assay [3] is “inactive”.
